# Experimental data gathered from unrelated publications.
# Protocols differ between the studies behind these lines.
# ACE: Angiotensin-converting enzyme (ACE, Homo sapiens, UniProt P12821)
# CA12: Carbonic anhydrase 12 (CA12, Homo sapiens, UniProt O43570)
# GHSR: Growth hormone secretagogue receptor type 1 (GHSR, Homo sapiens, UniProt Q92847)
# DRD3: D(3) dopamine receptor (DRD3, Homo sapiens, UniProt P35462)
SMILES,target,read-out,mode,method,endpoint,value
CC(C)C[C@H](NC(=O)[C@H](Cc1ccc(O)cc1)NC(=O)[C@@H](N)C(C)C)C(=O)N[C@@H](CCC(=O)O)C(=O)N[C@@H](CCC(N)=O)C(=O)O,ACE,enzyme activity,inhibitor,absorbance,IC50,27.9 µM
CC[C@H](C)[C@H](NC(=O)[C@H](Cc1ccccc1)NC(=O)[C@H](CC(=O)O)NC(=O)[C@H](CCCNC(=N)N)NC(=O)[C@@H](NC(=O)[C@H](C)NC(=O)[C@H](CCCCN)NC(=O)[C@H](CCCNC(=N)N)NC(=O)[C@H](CCC(=O)O)NC(=O)[C@H](CC(C)C)NC(=O)[C@H](CC(C)C)NC(=O)[C@H](CCC(=O)O)NC(=O)[C@H](CC(=O)O)NC(=O)[C@H](Cc1c[nH]c2ccccc12)NC(=O)[C@H](CC(C)C)NC(=O)[C@H](CO)NC(=O)[C@@H](NC(=O)[C@H](Cc1ccccc1)NC(=O)[C@H](CCC(=O)O)NC(=O)[C@H](CC(C)C)NC(=O)[C@H](CCC(=O)O)NC(=O)CNC(=O)[C@@H]1CCCN1)[C@@H](C)O)C(C)C)C(=O)N[C@@H](C)C(=O)N[C@@H](Cc1c[nH]cn1)C(=O)N[C@@H](CC(C)C)C(=O)N[C@@H](CCCCN)C(=O)N[C@@H](CCC(N)=O)C(=O)O,"Glucagon-like peptide 1 receptor (GLP1R, Homo sapiens, UniProt P43220)",calcium signal,antagonist,fluorescence,IC50,1.61 µM
O=C(Nc1ccc(Br)cc1)Nc1ccc2c(c1)C=CCP(=O)(O)O2,CA12,enzyme activity,inhibitor,stopped-flow,Ki,> 10 µM
CC[C@H](C)[C@H](NC(=O)[C@H](C)NC(=O)[C@H](CCCNC(=N)N)NC(=O)[C@H](CCC(=O)O)NC(=O)[C@H](CCCNC(=N)N)NC(=O)[C@H](CCC(=O)O)NC(=O)[C@H](CC(C)C)NC(=O)[C@H](CC(C)C)NC(=O)[C@H](CCCNC(=N)N)NC(=O)[C@H](CCCNC(=N)N)NC(=O)[C@H](CCC(N)=O)NC(=O)[C@H](Cc1c[nH]cn1)NC(=O)[C@H](CCC(=O)O)NC(=O)[C@@H]1CCCN1C(=O)[C@H](CO)NC(=O)[C@H](CC(C)C)NC(=O)[C@H](Cc1ccccc1)NC(=O)[C@H](Cc1c[nH]c2ccccc12)NC(=O)[C@H](CO)NC(=O)CN)C(=O)N1CCC[C@H]1C(=O)N1CCC[C@H]1C(=O)N1CCC[C@H]1C(=O)N1CCC[C@H]1C(=O)N[C@H](C(=O)N[C@H](C(=O)N1CCC[C@H]1C(=O)N[C@@H](CC(C)C)C(=O)O)C(C)C)C(C)C,GHSR,calcium signal,agonist,fluorescence,EC50,0.16 µM
O=C(Nc1ccc(C(F)(F)F)cc1)Nc1ccc2c(c1)C=CCP(=O)(O)O2,CA12,enzyme activity,inhibitor,stopped-flow,Ki,> 10 µM
CC[C@H](C)[C@H](NC(=O)[C@H](C)NC(=O)[C@H](C)NC(=O)[C@H](CCC(=O)O)NC(=O)[C@H](CCCNC(=N)N)NC(=O)[C@H](C)NC(=O)[C@H](CC(C)C)NC(=O)[C@H](CC(C)C)NC(=O)[C@H](CCCNC(=N)N)NC(=O)[C@H](CCCNC(=N)N)NC(=O)[C@H](C)NC(=O)[C@H](Cc1c[nH]cn1)NC(=O)[C@H](CCC(=O)O)NC(=O)[C@@H]1CCCN1C(=O)[C@H](CO)NC(=O)[C@H](CC(C)C)NC(=O)[C@H](Cc1ccccc1)NC(=O)[C@H](Cc1c[nH]c2ccccc12)NC(=O)[C@H](CO)NC(=O)CN)C(=O)N1CCC[C@H]1C(=O)N1CCC[C@H]1C(=O)N1CCC[C@H]1C(=O)N1CCC[C@H]1C(=O)N[C@H](C(=O)N[C@H](C(=O)N1CCC[C@H]1C(=O)N[C@@H](CC(C)C)C(=O)O)C(C)C)C(C)C,GHSR,calcium signal,agonist,fluorescence,EC50,0.15 µM
N#C[Se]CCCCOc1ccc2c(-c3ccccc3)cc(=O)oc2c1,CA12,enzyme activity,inhibitor,stopped-flow,Ki,0.296 µM
O=C(Nc1cccc(C(F)(F)F)c1)Nc1ccc2c(c1)C=CCP(=O)(O)O2,CA12,enzyme activity,inhibitor,stopped-flow,Ki,> 10 µM
CCOC(=O)c1ccc(OC(=O)CCCCCN=C(N)N)cc1,"Kallikrein-2 (Homo sapiens, UniProt P20151)",enzyme activity,inhibitor,,IC50,0.426 µM
O=C(Nc1ccc2c(c1)C=CCP(=O)(O)O2)c1cccs1,CA12,enzyme activity,inhibitor,stopped-flow,Ki,0.0746 µM
CC(C)C[C@H](NC(=O)[C@@H](NC(=O)[C@@H](NC(=O)[C@@H]1CCCN1C(=O)[C@@H](N)CCC(=O)O)C(C)C)[C@@H](C)O)C(=O)O,ACE,enzyme activity,inhibitor,,IC50,~432 µM
Cc1[nH]c(C)c(S(=O)(=O)Nc2ccc(S(F)(F)(F)(F)F)cc2)c1C(=O)N1CCC(F)(F)C1,DRD3,β-arrestin recruitment,antagonist,,IC50,2.3 µM
CC[C@H](C)[C@H](NC(=O)[C@H](C)NC(=O)[C@H](C)NC(=O)[C@H](CCC(=O)O)NC(=O)[C@H](CCCNC(=N)N)NC(=O)[C@H](C)NC(=O)[C@H](CC(C)C)NC(=O)[C@H](CC(C)C)NC(=O)[C@H](CCCNC(=N)N)NC(=O)[C@H](CCCNC(=N)N)NC(=O)[C@H](CC(C)C)NC(=O)[C@H](Cc1c[nH]cn1)NC(=O)[C@H](CCC(=O)O)NC(=O)[C@@H]1CCCN1C(=O)[C@H](CO)NC(=O)[C@H](CC(C)C)NC(=O)[C@H](Cc1ccccc1)NC(=O)[C@H](Cc1ccc(O)cc1)NC(=O)[C@H](CO)NC(=O)CN)C(=O)N1CCC[C@H]1C(=O)N1CCC[C@H]1C(=O)N1CCC[C@H]1C(=O)N1CCC[C@H]1C(=O)N[C@H](C(=O)N[C@@H](CC(C)C)C(=O)N1CCC[C@H]1C(=O)N[C@@H](CC(C)C)C(=O)O)C(C)C,GHSR,calcium signal,antagonist,fluorescence,IC50,1.1 µM
CCC(CNc1nc(-c2cn3ccnc3cc2C)nc2ccccc12)c1ccccc1 (centres unmarked),"Sodium-dependent dopamine transporter (SLC6A3, Homo sapiens, UniProt Q01959)",transporter uptake,inhibitor,radiometric,IC50,9.86 µM
Cc1[nH]c(C)c(S(=O)(=O)Nc2ccc(S(F)(F)(F)(F)F)cc2)c1C(=O)N(C)C,DRD3,β-arrestin recruitment,antagonist,,IC50,1.7 µM
CC[C@H](C)[C@H](NC(=O)[C@H](C)NC(=O)[C@H](C)NC(=O)[C@H](CCC(=O)O)NC(=O)[C@H](CCCNC(=N)N)NC(=O)[C@H](C)NC(=O)[C@H](CC(C)C)NC(=O)[C@H](CC(C)C)NC(=O)[C@H](CCCNC(=N)N)NC(=O)[C@H](CCCNC(=N)N)NC(=O)[C@H](C)NC(=O)[C@H](Cc1c[nH]cn1)NC(=O)[C@H](CCC(=O)O)NC(=O)[C@@H]1CCCN1C(=O)[C@H](CO)NC(=O)[C@H](CC(C)C)NC(=O)[C@H](Cc1ccccc1)NC(=O)[C@H](Cc1c[nH]c2ccccc12)NC(=O)[C@H](CO)NC(=O)CN)C(=O)N1CCC[C@H]1C(=O)N1CCC[C@H]1C(=O)N1CCC[C@H]1C(=O)N1CCC[C@H]1C(=O)N[C@H](C(=O)N1CCC[C@H]1C(=O)N1CCC[C@H]1C(=O)N1CCC[C@H]1C(=O)O)C(C)C,GHSR,calcium signal,agonist,fluorescence,EC50,0.19 µM
O=C(Nc1cccc(F)c1)Nc1ccc2c(c1)C=CCP(=O)(O)O2,CA12,enzyme activity,inhibitor,stopped-flow,Ki,> 10 µM
Cc1[nH]c(C)c(S(=O)(=O)Nc2ccc(S(=O)(=O)F)c(F)c2)c1C(=O)N1CCC(F)(F)C1,DRD3,β-arrestin recruitment,antagonist,,IC50,6.5 µM
CC(C)[C@H](NC(=O)[C@@H](N)CCC(=O)O)C(=O)N[C@@H](CC(N)=O)C(=O)N[C@@H](Cc1ccc(O)cc1)C(=O)N[C@@H](CC(=O)O)C(=O)O,ACE,enzyme activity,inhibitor,,IC50,~1550 µM
Cc1ccc(C(=O)Nc2ccc3c(c2)C=CCP(=O)(O)O3)cc1,CA12,enzyme activity,inhibitor,stopped-flow,Ki,0.0078 µM
